Assay results as given in ChEMBL document CHEMBL4359826, “Preparation of bivalent agonists for targeting the mu opioid and cannabinoid receptors” (Eur J Med Chem, 2019).
Calls of active or inactive are those of the source.

Legend:
[1] = system: Rattus norvegicus; experiment: Effect on nociception of the contralateral paw in rat model of sodium iodoacetate-induced osteoarthritis paw withdrawal threshold in early phase at 20 ug administered as intrathecal injection measured up to 45 mins by Von Frey test (reference value: 44 +/- 2.4 g); format: organism-based; settings: in vivo, icv_or_intrathecal, 0.75 h
[2] = system: Rattus norvegicus; experiment: Effect on nociception of the contralateral paw in rat model of sodium iodoacetate-induced osteoarthritis paw withdrawal threshold in late phase at 20 ug administered as intrathecal injection measured after 60 to 90 mins by Von Frey test (reference value: 43 +/- 3.4 g); format: organism-based; settings: in vivo, icv_or_intrathecal
[3] = system: Rattus norvegicus; experiment: Antiallodynic activity in sodium iodoacetate-induced rat model of osteoarthritis assessed as increase in maximum effect in early phase at 20 ug administered as intrathecal injection measured up to 45 mins by Von Frey test; format: functional, organism-based
[4] = system: Rattus norvegicus; experiment: Antiallodynic activity in sodium iodoacetate-induced rat model of osteoarthritis assessed as reduction in maximum effect in late phase at 20 ug administered as intrathecal injection measured up to 60 to 90 mins by Von Frey test; format: functional, organism-based
[5] = target: T1, Cannabinoid receptor (Rattus norvegicus, UniProt Q9QZN9+P20272); experiment: Displacement of [3H]JWH-018 from CB1R/CB2R in Wistar rat brain membranes after 60 mins by liquid scintillation analysis; format: cell membranes
[6] = target: T2, Mu-type opioid receptor (Rattus norvegicus, UniProt P33535); experiment: Displacement of [3H]DAMGO from MOR in Wistar rat brain membranes after 60 mins by liquid scintillation analysis; format: cell membranes
T2 sequence (P33535 whole entry): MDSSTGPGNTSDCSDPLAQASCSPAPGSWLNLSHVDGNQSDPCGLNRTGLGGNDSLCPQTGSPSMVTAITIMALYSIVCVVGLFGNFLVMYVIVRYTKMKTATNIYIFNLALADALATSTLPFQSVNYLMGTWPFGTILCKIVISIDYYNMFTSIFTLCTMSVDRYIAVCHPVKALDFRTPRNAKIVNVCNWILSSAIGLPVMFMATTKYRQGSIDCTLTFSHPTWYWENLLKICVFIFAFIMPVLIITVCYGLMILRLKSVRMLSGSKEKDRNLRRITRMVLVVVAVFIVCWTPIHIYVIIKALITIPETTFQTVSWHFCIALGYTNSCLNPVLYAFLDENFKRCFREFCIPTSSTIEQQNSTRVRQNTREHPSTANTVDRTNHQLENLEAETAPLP

[7] = target: Kappa-type opioid receptor (Cavia porcellus, UniProt P41144); format: cell membranes, Brain, Membranes
Sequence of Kappa-type opioid receptor (P41144 whole entry): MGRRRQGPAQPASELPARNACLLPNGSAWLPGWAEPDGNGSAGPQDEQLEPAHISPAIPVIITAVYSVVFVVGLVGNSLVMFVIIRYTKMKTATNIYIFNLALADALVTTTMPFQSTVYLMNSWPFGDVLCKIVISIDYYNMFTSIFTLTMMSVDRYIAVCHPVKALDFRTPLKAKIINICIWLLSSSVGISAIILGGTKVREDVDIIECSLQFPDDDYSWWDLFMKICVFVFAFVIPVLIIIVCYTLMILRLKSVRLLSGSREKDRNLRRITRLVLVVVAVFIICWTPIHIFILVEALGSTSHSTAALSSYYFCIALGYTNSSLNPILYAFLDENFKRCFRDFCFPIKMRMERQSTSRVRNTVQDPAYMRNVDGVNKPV

[8] = target: T1, Cannabinoid receptor; format: cell membranes, Wistar, Brain, Membranes
[9] = Agonist activity at MOR/CB1R/CB2R receptor in Wistar rat brain membranes after 60 mins by [35S]-GTPgammaS binding assay; format: cell membranes
[10] = system: Rattus norvegicus; experiment: Effect on nociception of the contralateral paw in rat model of sodium iodoacetate-induced osteoarthritis assessed as paw withdrawal threshold in early phase at 7 ug administered as intrathecal injection measured up to 45 mins by Von Frey test (reference value: 44 +/- 2.4 g); format: ADME, organism-based; settings: in vivo, icv_or_intrathecal, 0.75 h
[11] = system: Rattus norvegicus; experiment: Effect on nociception of the contralateral paw in rat model of sodium iodoacetate-induced osteoarthritis assessed as paw withdrawal threshold in late phase at 7 ug administered as intrathecal injection measured after 60 to 90 mins by Von Frey test (reference value: 43 +/- 3.4 g); format: ADME, organism-based; settings: in vivo, icv_or_intrathecal
[12] = system: Rattus norvegicus; experiment: Antiallodynic activity in sodium iodoacetate-induced rat model of osteoarthritis assessed as increase in maximum effect in early phase at 7 ug administered as intrathecal injection measured up to 45 mins by Von Frey test; format: functional, organism-based
[13] = target: T2, Mu-type opioid receptor; experiment: Agonist activity at MOR in Wistar rat brain membranes after 60 mins by [35S]-GTPgammaS binding assay; format: functional, cell membranes
[14] = organism: Rattus norvegicus; settings: Wistar, Brain, Membranes, at 10 µM
[15] = target: T3, Cannabinoid receptor (Rattus norvegicus) (UniProt Q9QZN9+P20272); experiment: (§1) Displacement of [3H]JWH-018 from CB1R/CB2R in Wistar rat brain membranes assessed as dissociation rate constant at 10 uM by liquid scintillation analysis; format: cell membranes
T3 sequence (P20272 whole entry, looked up, one chain of several): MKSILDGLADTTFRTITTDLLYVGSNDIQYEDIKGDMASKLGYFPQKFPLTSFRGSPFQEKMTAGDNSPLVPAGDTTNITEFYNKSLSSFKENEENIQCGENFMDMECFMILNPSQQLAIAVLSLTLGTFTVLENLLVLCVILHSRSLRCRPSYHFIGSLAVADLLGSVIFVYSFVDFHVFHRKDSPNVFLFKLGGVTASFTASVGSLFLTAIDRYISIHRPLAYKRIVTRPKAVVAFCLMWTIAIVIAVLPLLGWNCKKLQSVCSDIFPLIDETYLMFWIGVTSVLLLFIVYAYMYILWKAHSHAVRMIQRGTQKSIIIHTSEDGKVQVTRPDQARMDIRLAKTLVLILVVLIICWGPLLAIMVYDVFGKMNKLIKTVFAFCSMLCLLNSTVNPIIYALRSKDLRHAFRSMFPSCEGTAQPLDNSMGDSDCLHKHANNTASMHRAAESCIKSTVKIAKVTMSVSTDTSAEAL
Procedure, shortened: (§2)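 Whole rat brain membranes (cerebellum removed; 0.3–0.5 mg/mL protein) in 50 mM Tris-HCl pH 7.4 with 2.5 mM EGTA, 5 mM MgCl2 and 0.5 mg/mL fatty-acid-free BSA, 30 °C. Kinetics used 0.6 nM [3H]JWH-018: association over 0–90 min, dissociation started with 10 µM JWH-018 after 60 min. Saturation over 0.5–35 nM. Competitors at 10^-11–10^-5 M, 60 min. Nonspecific binding with 10 µM JWH-018. Filtration onto PEI-soaked GF/B filters; n≥3.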

[16] = target: T1, Cannabinoid receptor; experiment: as §1; format: cell membranes; procedure, shortened: as §2
[17] = target: T3, Cannabinoid receptor (Rattus norvegicus); experiment: Displacement of [3H]JWH-018 from CB1R/CB2R in Wistar rat brain membranes assessed as specific binding at 10 uM up to 90 mins by liquid scintillation analysis relative to control; format: cell membranes; procedure, shortened: as §2
[18] = target: T3, Cannabinoid receptor (Rattus norvegicus); experiment: Displacement of [3H]JWH-018 from CB1R/CB2R in Wistar rat brain membranes assessed as pseudo-first order rate constant at 10 uM up to 90 mins by liquid scintillation analysis; format: cell membranes; procedure, shortened: as §2
[19] = target: T3, Cannabinoid receptor (Rattus norvegicus); experiment: Displacement of [3H]JWH-018 from CB1R/CB2R in Wistar rat brain membranes at 10 uM by liquid scintillation analysis relative to control; format: cell membranes; procedure, shortened: as §2
[20] = target: T1, Cannabinoid receptor; experiment: Displacement of [3H]JWH-018 from CB1R/CB2R in Wistar rat brain membranes assessed as dissociation constant by liquid scintillation analysis; format: cell membranes; procedure, shortened: as §2
[21] = target: Delta-type opioid receptor (Rattus norvegicus, UniProt P33533); experiment: Displacement of [3H]Ile5,6-deltorphin-2 from DOR in Wistar rat brain membranes after 60 mins by liquid scintillation analysis; format: cell membranes
Sequence of Delta-type opioid receptor (P33533 whole entry): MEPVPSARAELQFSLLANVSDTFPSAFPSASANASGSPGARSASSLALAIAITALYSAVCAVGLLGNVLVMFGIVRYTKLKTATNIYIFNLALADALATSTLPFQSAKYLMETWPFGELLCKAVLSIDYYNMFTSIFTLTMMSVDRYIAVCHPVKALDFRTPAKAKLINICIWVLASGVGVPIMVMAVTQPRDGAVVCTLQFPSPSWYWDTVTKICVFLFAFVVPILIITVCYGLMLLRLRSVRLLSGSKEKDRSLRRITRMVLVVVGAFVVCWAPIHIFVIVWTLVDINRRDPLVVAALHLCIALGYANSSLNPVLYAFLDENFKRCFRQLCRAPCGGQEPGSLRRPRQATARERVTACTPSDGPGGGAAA

[22] = target: T3, Cannabinoid receptor (Rattus norvegicus); experiment: Displacement of [3H]JWH-018 from CB1R/CB2R in Wistar rat brain membranes assessed as maximum efficacy at 10 uM by liquid scintillation analysis; format: cell membranes; procedure, shortened: as §2
[23] = target: T1, Cannabinoid receptor; experiment: Agonist activity at CB1R/CB2R in Wistar rat brain membranes after 60 mins by [35S]-GTPgammaS binding assay; format: functional, cell membranes
Procedure, shortened: (§3)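 Rat brain membranes (30 µg protein/tube) incubated 60 min at 30 °C with 0.05 nM [35S]GTPγS and ligand at 10^-10–10^-5 M. Buffer: 50 mM Tris-HCl pH 7.4 with 30 µM GDP, 100 mM NaCl, 3 mM MgCl2, 1 mM EGTA. […] Nonspecific binding taken with 10 µM GTPγS; basal set as 100%. Filtration and scintillation counting; n≥3.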

[24] = target: T3, Cannabinoid receptor (Rattus norvegicus); experiment: Agonist activity at CB1R/CB2R in Wistar rat brain membranes after 60 mins by [35S]-GTPgammaS binding assay relative to control; format: functional, cell membranes; procedure, shortened: as §3
[25] = target: Mu-type opioid receptor (Rattus norvegicus) (UniProt P33535); experiment: Agonist activity at MOR in Wistar rat brain membranes at 10 uM in presence of naloxone after 60 mins by [35S]-GTPgammaS binding assay relative to control; format: functional, cell membranes
Sequence of Mu-type opioid receptor (Rattus norvegicus) (P33535 whole entry): as the sequence (P33535 whole entry) above
Procedure, shortened: (§4)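 Rat brain membranes (30 µg protein/tube) incubated 60 min at 30 °C with 0.05 nM [35S]GTPγS and ligand at 10^-10–10^-5 M. Buffer: 50 mM Tris-HCl pH 7.4 with 30 µM GDP, 100 mM NaCl, 3 mM MgCl2, 1 mM EGTA. Nonspecific binding taken with 10 µM GTPγS; basal set as 100%. Filtration and scintillation counting; n≥3.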

[26] = target: Cannabinoid receptor 1 (Rattus norvegicus) (UniProt P20272); experiment: Agonist activity at CB1R in Wistar rat brain membranes at 10 uM in presence of rimonabant after 60 mins by [35S]-GTPgammaS binding assay relative to control; format: functional, cell membranes; procedure, shortened: as §3
Sequence of Cannabinoid receptor 1 (Rattus norvegicus) (P20272 whole entry): as the sequence (P20272 whole entry, looked up, one chain of several) above

[27] = target: T4, Cannabinoid receptor 2 (Rattus norvegicus) (UniProt Q9QZN9); experiment: Agonist activity at CB2R in Wistar rat brain membranes at 10 uM in presence of AM630 after 60 mins by [35S]-GTPgammaS binding assay relative to control; format: functional, cell membranes; procedure, shortened: as §3
T4 sequence (whole entry): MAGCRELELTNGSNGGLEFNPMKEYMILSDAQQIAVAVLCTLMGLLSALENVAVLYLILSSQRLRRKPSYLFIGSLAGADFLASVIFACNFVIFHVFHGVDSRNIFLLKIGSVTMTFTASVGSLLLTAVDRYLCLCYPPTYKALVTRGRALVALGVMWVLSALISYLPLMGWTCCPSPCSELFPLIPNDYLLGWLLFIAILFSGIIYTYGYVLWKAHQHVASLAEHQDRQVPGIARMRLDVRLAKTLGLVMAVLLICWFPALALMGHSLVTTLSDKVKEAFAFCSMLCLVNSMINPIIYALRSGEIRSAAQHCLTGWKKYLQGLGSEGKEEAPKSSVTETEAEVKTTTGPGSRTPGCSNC

[28] = organism: Rattus norvegicus; experiment: Agonist activity at MOR/CB1R/CB2R in Wistar rat brain membranes at 10 uM in presence of naloxone,rimonabant and AM630 after 60 mins by [35S]-GTPgammaS binding assay relative to control; format: cell membranes; procedure, shortened: as §3
[29] = target: T2, Mu-type opioid receptor; experiment: Agonist activity at MOR in Wistar rat brain membranes in presence of naloxone after 60 mins by [35S]-GTPgammaS binding assay; format: functional, cell membranes; procedure, shortened: as §4
[30] = target: Cannabinoid receptor 1 (Rattus norvegicus, UniProt P20272); experiment: Agonist activity at CB1R in Wistar rat brain membranes in presence of rimonabant after 60 mins by [35S]-GTPgammaS binding assay; format: functional, cell membranes; procedure, shortened: as §3
Sequence of Cannabinoid receptor 1 (P20272 whole entry): as the sequence (P20272 whole entry, looked up, one chain of several) above

[31] = target: T5, Cannabinoid receptor 2 (Rattus norvegicus, UniProt Q9QZN9); experiment: Agonist activity at CB2R in Wistar rat brain membranes in presence of AM630 after 60 mins by [35S]-GTPgammaS binding assay; format: functional, cell membranes; procedure, shortened: as §3
T5 sequence (Q9QZN9 whole entry): T4 sequence (whole entry)

[32] = system: Mus musculus; experiment: Antinociceptive activity in CD-1 mouse assessed as increase in thermal latency at 10 mg/kg, iv after 15 to 120 mins by hot plate technique; format: functional, organism-based
Procedure, shortened: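 Male CD-1 mice (25 g) given 10 mg/kg i.v. in 10 mL/kg; vehicle saline with 5% DMSO. Hot plate held at 55.0 °C. Latency to paw lick or jump, cut-off 60 s, read at 15–120 min. Baseline is the mean of three pre-test readings. Data given as %MPE; n=6/group.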

[33] = organism: Rattus norvegicus; experiment: Agonist activity at MOR/CB1R/CB2R in Wistar rat brain membranes after 60 mins by [35S]-GTPgammaS binding assay relative to control; format: cell membranes; procedure, shortened: as §3

COc1ccc2c3c1O[C@H]1C(=O)CC[C@@]4(O)[C@@H](C2)N(C)CC[C@]314 [OXYCODONE]
Activity [1]: 43 g | Activity [2]: 40 g | Activity [3]: Active | Activity [4]: Active

C[C@@H](NC(=O)[C@@H](N)Cc1ccc(O)cc1)C(=O)NCC(=O)N[C@@H](Cc1ccccc1)C(N)=O
Ki [5]: > 10000 nM | Ki [6]: 0.8 nM | Ki [7]: 173 nM | Ki [8]: > 10000 nM | EC50 [9]: 191 nM | Activity [10]: 43 g | Activity [11]: 40 g | Activity [12]: Active | EC50 [13]: 154 nM | Emax [14]: 157%

CCCCCn1cc(C(=O)c2cccc3ccccc23)c2ccccc21
Kdiss [15]: 0.00175 s⁻¹ | Kd(app) [16]: 6.5 nM | Activity [17]: 65% | K [18]: 0.124 min⁻¹ | Activity [19]: 60% | Kd [20]: 3.4 nM | Ki [5]: 3.4 nM | Ki [6]: > 10000 nM | Ki [21]: > 10000 nM | Ki [7]: > 10000 nM | Ki [8]: 2.9 nM | EC50 [9]: 69 nM | Activity [1]: 41 g | Activity [2]: 42 g | Activity [3]: Active | Emax [22]: 1120 fmol/mg | EC50 [23]: 36 nM | Emax [24]: 167% | Emax [14]: 163%

COc1ccc2c3c1O[C@H]1/C(=N\OCC(=O)NCCCCCCNC(=O)CCCCCn4cc(C(=O)c5cccc6ccccc56)c5ccccc54)CC[C@@]4(O)[C@@H](C2)N(C)CC[C@]314
Ki [5]: 34 nM | Ki [6]: 18 nM | Ki [21]: 263 nM | Ki [7]: 172 nM | Ki [8]: 12 nM | EC50 [9]: 215 nM | Emax [25]: 112% | Emax [26]: 139% | Emax [27]: 122% | Emax [28]: 100% | EC50 [29]: 397 nM | EC50 [30]: 452 nM | EC50 [31]: 340 nM | Activity [32]: Active | Activity [1]: 42 g | Activity [2]: 47 g | Activity [3]: Active | Emax [33]: 146% | Emax [14]: 147%
